The test addresses T1, Beta-lactamase OXA-9 (Klebsiella aerogenes) (UniProt P0A3M4).
T1 sequence (whole entry): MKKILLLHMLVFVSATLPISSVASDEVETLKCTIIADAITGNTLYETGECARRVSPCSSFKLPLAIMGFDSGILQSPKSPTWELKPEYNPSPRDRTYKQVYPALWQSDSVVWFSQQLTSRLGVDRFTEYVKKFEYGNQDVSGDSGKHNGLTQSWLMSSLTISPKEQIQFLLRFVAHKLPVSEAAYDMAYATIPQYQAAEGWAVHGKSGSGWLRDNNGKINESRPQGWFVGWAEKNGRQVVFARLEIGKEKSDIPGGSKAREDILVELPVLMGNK
Kind of test: Inhibition of beta-lactamase of Enterobacter aerogenes relative to oxacillin sulfoxide(=1). The gist of the method:
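Partially purified Enterobacter aerogenes β-lactamase at constant concentration in pH 8.5 phosphate buffer, 25 °C, hydrolysing cephalothin (2.6 × 10^-4 M). Inhibitors tested at 3.4 × 10^-7 to 8.5 × 10^-5 M. Initial hydrolysis rates with (v_i) and without (v) inhibitor followed by absorbance at 260 nm and estimated graphically. Ratio v/v_i expressed relative to a reference compound.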

As to `Cc1onc(-c2ccccc2)c1C(=O)N[C@@H]1C(=O)N2[C@@H]1[S+]([O-])C(C)(C)[C@@H]2C(=O)O` (stereo partly specified), the Relative inhibition came out at 1.
To `COC(=O)[C@@H]1N2C(=O)[C@@H](NC(=O)c3c(-c4c(Cl)cccc4Cl)noc3C)[C@H]2SC1(C)C` belongs 1500; to `Cc1onc(-c2ccccc2Cl)c1C(=O)N[C@@H]1C(=O)N2[C@@H]1[S+]([O-])C(C)(C)[C@@H]2C(=O)O` (stereo partly specified), 370.
To `COC(=O)[C@@H]1N2C(=O)[C@@H](NC(=O)c3c(OC)cccc3OC)[C@H]2SC1(C)C` belongs 2; to `COC(=O)[C@@H]1N2C(=O)[C@@H](NC(=O)c3c(-c4ccccc4)noc3C)[C@H]2SC1(C)C`, 120.
In turn, `COC(=O)[C@@H]1N2C(=O)[C@@H](NC(=O)c3c(-c4ccccc4Cl)noc3C)[C@H]2SC1(C)C` displayed a Relative inhibition of 270.
Regarding `Cc1onc(-c2ccccc2Cl)c1C(=O)N[C@@H]1C(=O)N2[C@@H]1SC(C)(C)[C@@H]2C(=O)O`, the Relative inhibition was determined as 5000.
For the compound `Cc1onc(-c2c(Cl)cccc2Cl)c1C(=O)N[C@@H]1C(=O)N2[C@@H]1SC(C)(C)[C@@H]2C(=O)O`, the Relative inhibition was 5000.
With `Cc1onc(-c2c(F)cccc2Cl)c1C(=O)N[C@@H]1C(=O)N2[C@@H]1SC(C)(C)[C@@H]2C(=O)O` the figure was 5000; with `Cc1onc(-c2ccccc2)c1C(=O)N[C@@H]1C(=O)N2[C@@H]1SC(C)(C)[C@@H]2C(=O)O`, 5000; with `COc1cccc(OC)c1C(=O)N[C@@H]1C(=O)N2[C@@H]1SC(C)(C)[C@@H]2C(=O)O`, 50.

Values taken from ChEMBL document CHEMBL1121568, “A multifaceted approach to the study of the side-chain conformation in beta-lactamase-resistant penicillins” (J Med Chem, 1980).
